ChEMBL document CHEMBL1121810, “Antihypertensive activity of 6-arylpyrido[2,3-d]pyrimidin-7-amine derivatives” (1981)

How the values were obtained:
Assay type in all cases: functional
Settings in all cases: route oral
Rattus norvegicus [1] = assay: Effect on heart rate of spontaneously hypertensive rats, 18 hr after peroral administration of 50 mg/kg of compound
Procedure, shortened: (§1)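 Heart rate was derived from the pulsatile arterial pressure signal in conscious catheterized male SHR (22-24 weeks, 250-350 g), with continuous monitoring sampled 3 min per 30 min. Drug was given by gavage as a 4% gum acacia suspension at 2 mL/kg, dose as free base, to groups of 3-4 rats with mean pressure >150 mmHg. Individual 30-min means were compared with pretreatment values.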

Rattus norvegicus [2] = assay: Effect on heart rate of spontaneously hypertensive rats, 10 hr after peroral administration at 50 mg/kg; procedure, shortened: as §1
Rattus norvegicus [3] = assay: Effect on heart rate of spontaneously hypertensive rats, 2 hr after peroral administration of 10 mg/kg of compound; procedure, shortened: as §1
Rattus norvegicus [4] = assay: Effect on heart rate of spontaneously hypertensive rats, 10 hr after peroral administration of 10 mg/kg of compound; procedure, shortened: as §1
Rattus norvegicus [5] = assay: Effect on heart rate of spontaneously hypertensive rats, 2 hr after peroral administration at 50 mg/kg; procedure, shortened: as §1
Rattus norvegicus [6] = assay: Maximum percent decrease in heart rate of spontaneously hypertensive rats, 5 hours after peroral administration of 50 mg/kg of compound
Procedure, shortened: (§2)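 Conscious male SHR (Kyoto-Wistar origin, 22-24 weeks, 250-350 g; mean BP >150 mmHg, pulse pressure >25 mmHg) with indwelling catheters, ~0.8 mL heparinized saline/day. Dosed by gavage as a 4% gum acacia suspension, 2 mL/kg, free-base doses, 3-4 rats per group. Heart rate was derived from the pulsatile pressure signal, sampled 3 min every 30 min, and 30-min means were compared with pretreatment values.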

Rattus norvegicus [7] = assay: Maximum percent decrease in heart rate of spontaneously hypertensive rats, 8 hours after peroral administration of 50 mg/kg of compound; procedure, shortened: as §2
Rattus norvegicus [8] = assay: Effect on heart rate of spontaneously hypertensive rats, 24 hr after peroral administration at 50 mg/kg; procedure, shortened: as §1
Rattus norvegicus [9] = assay: Blood pressure rating in spontaneously hypertensive rats, 10 hr after peroral administration of 50 mg/kg of compound
Procedure, shortened: (§3)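 Conscious male SHR (Kyoto-Wistar origin, 22-24 weeks, 250-350 g) with indwelling catheters, given about 160 units heparin/day in saline. Only rats with mean blood pressure >150 mmHg and pulse pressure >25 mmHg were used, in groups of 3-4. Dosing was oral gavage at 2 mL/kg in 4% gum acacia suspension, as free base. Pressure was sampled 3 min of every 30 min, and 30-min means were compared with pretreatment values.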

Rattus norvegicus [10] = assay: Blood pressure rating in spontaneously hypertensive rats, 2 hr after peroral administration of 50 mg/kg of compound; procedure, shortened: as §3
Rattus norvegicus [11] = assay: Blood pressure rating in spontaneously hypertensive rats, 24 hr after peroral administration of 50 mg/kg of compound; procedure, shortened: as §3
Rattus norvegicus [12] = assay: Maximum percent decrease in heart rate of spontaneously hypertensive rats, 3 hours after peroral administration of 50 mg/kg of compound; procedure, shortened: as §1
Rattus norvegicus [13] = assay: Effect on heart rate of spontaneously hypertensive rats,18hours after peroral administration of 50 mg/kg of compound; procedure, shortened: as §1
Rattus norvegicus [14] = assay: Maximum percent decrease in heart rate of spontaneously hypertensive rats, 28 hours after peroral administration of 50 mg/kg of compound; procedure, shortened: as §1
Rattus norvegicus [15] = assay: Effect on heart rate of spontaneously hypertensive rats, 24 hr after peroral administration of 10 mg/kg of compound; procedure, shortened: as §1
Rattus norvegicus [16] = assay: Effect on heart rate of spontaneously hypertensive rats, 24 hours after peroral administration of 50 mg/kg of compound; procedure, shortened: as §1
Rattus norvegicus [17] = assay: Maximum percent decrease in heart rate of spontaneously hypertensive rats, 10 hours after peroral administration of 50 mg/kg of compound; procedure, shortened: as §1
Rattus norvegicus [18] = assay: Maximum effect on heart rate of spontaneously hypertensive rats, 3-5 hr after peroral administration of 10 mg/kg of compound; procedure, shortened: as §1
Rattus norvegicus [19] = assay: Maximum effect on heart rate of spontaneously hypertensive rats, 18 hours after peroral administration of 10 mg/kg of compound; procedure, shortened: as §1
Rattus norvegicus [20] = assay: Max effect on heart rate of spontaneously hypertensive rats, 3-5 hr after peroral administration of 10 mg/kg of compound; procedure, shortened: as §1
Rattus norvegicus [21] = assay: Maximum percent decrease in heart rate of spontaneously hypertensive rats, 2 hours after peroral administration of 50 mg/kg of compound; procedure, shortened: as §1
Rattus norvegicus [22] = assay: Effect on heart rate of spontaneously hypertensive rats, 2 hr after peroral administration of 3 mg/kg of compound; procedure, shortened: as §1
Rattus norvegicus [23] = assay: Effect on heart rate of spontaneously hypertensive rats, 24 hr after peroral administration of 3 mg/kg of compound; procedure, shortened: as §1
Rattus norvegicus [24] = assay: Maximum percent decrease in heart rate of spontaneously hypertensive rats, 10 hr after peroral administration of 50 mg/kg of compound; procedure, shortened: as §1
Rattus norvegicus [25] = assay: Maximum percent decrease in heart rate of spontaneously hypertensive rats, 6 hours after peroral administration of 50 mg/kg of compound; procedure, shortened: as §2
Rattus norvegicus [26] = assay: Effect on heart rate of spontaneously hypertensive rats, 18 hr after peroral administration of 10 mg/kg of compound; procedure, shortened: as §1
Rattus norvegicus [27] = assay: Maximum percent decrease in heart rate of spontaneously hypertensive rats, 4 hr after peroral administration of 50 mg/kg of compound; procedure, shortened: as §1

Cc1ncc2cc(-c3c(C)cccc3Cl)c(N)nc2n1
Activity rating (Rattus norvegicus [1]): 2 | Activity rating (Rattus norvegicus [2]): 2 | Activity rating (Rattus norvegicus [3]): 2 | Activity rating (Rattus norvegicus [4]): 2 | Activity rating (Rattus norvegicus [5]): 1 | Decrease (Rattus norvegicus [6]): 30%

Cc1nc(C)c2cc(-c3ccccc3C)c(N)nc2n1
Decrease (Rattus norvegicus [7]): 11% | Activity rating (Rattus norvegicus [8]): 0 | Activity rating (Rattus norvegicus [2]): 0 | Activity rating (Rattus norvegicus [5]): 0

COCc1ncc2cc(-c3c(Cl)cccc3Cl)c(N)nc2n1
Activity rating (Rattus norvegicus [9]): 1 | Activity rating (Rattus norvegicus [10]): 1 | Activity rating (Rattus norvegicus [11]): 1 | Decrease (Rattus norvegicus [12]): 14%

Nc1nc2ncncc2cc1-c1c(Cl)cccc1Br
Activity rating (Rattus norvegicus [13]): 1 | Activity rating (Rattus norvegicus [2]): 2 | Activity rating (Rattus norvegicus [3]): 1 | Activity rating (Rattus norvegicus [4]): 1 | Decrease (Rattus norvegicus [14]): 28% | Activity rating (Rattus norvegicus [5]): 1 | Activity rating (Rattus norvegicus [15]): 1

Cc1cccc(C)c1-c1cc2cncnc2nc1N
Activity rating (Rattus norvegicus [2]): 0 | Activity rating (Rattus norvegicus [5]): 1 | Decrease (Rattus norvegicus [12]): 12%

Nc1nc2ncncc2cc1-c1ccccc1Cl
Activity rating (Rattus norvegicus [2]): 0 | Activity rating (Rattus norvegicus [5]): 0 | Activity rating (Rattus norvegicus [16]): 0

Cc1cccc(Cl)c1-c1cc2cncnc2nc1N
Activity rating (Rattus norvegicus [1]): 1 | Activity rating (Rattus norvegicus [2]): 2 | Decrease (Rattus norvegicus [17]): 21% | Activity rating (Rattus norvegicus [5]): 1

Cc1ncc2cc(-c3c(Cl)cccc3Br)c(N)nc2n1
Activity rating (Rattus norvegicus [8]): 2 | Activity rating (Rattus norvegicus [18]): 1 | Activity rating (Rattus norvegicus [2]): 2 | Activity rating (Rattus norvegicus [5]): 2 | Decrease (Rattus norvegicus [6]): 26% | Activity rating (Rattus norvegicus [19]): 0

Cc1ncc2cc(-c3c(C)cccc3Br)c(N)nc2n1
Activity rating (Rattus norvegicus [8]): 0 | Activity rating (Rattus norvegicus [2]): 1 | Activity rating (Rattus norvegicus [5]): 0 | Decrease (Rattus norvegicus [6]): 18%

Nc1nc2ncncc2cc1-c1ccccc1Br
Activity rating (Rattus norvegicus [20]): 0 | Activity rating (Rattus norvegicus [1]): 1 | Activity rating (Rattus norvegicus [2]): 1 | Activity rating (Rattus norvegicus [5]): 0 | Decrease (Rattus norvegicus [6]): 16%

Nc1nc2ncncc2cc1-c1ccccc1I
Decrease (Rattus norvegicus [7]): 11% | Activity rating (Rattus norvegicus [8]): 1 | Activity rating (Rattus norvegicus [2]): 0 | Activity rating (Rattus norvegicus [5]): 0

Cc1ncc2cc(-c3ccc(Cl)cc3Cl)c(N)nc2n1
Decrease (Rattus norvegicus [7]): 13% | Activity rating (Rattus norvegicus [8]): 1 | Activity rating (Rattus norvegicus [2]): 1 | Activity rating (Rattus norvegicus [5]): 0

CCc1ccccc1-c1cc2cncnc2nc1N
Activity rating (Rattus norvegicus [8]): 0 | Activity rating (Rattus norvegicus [2]): 0 | Activity rating (Rattus norvegicus [5]): 3 | Decrease (Rattus norvegicus [21]): 33%

Clc1cccc(Cl)c1NC1=NCCN1 [CLONIDINE]
Activity rating (Rattus norvegicus [22]): 0 | Activity rating (Rattus norvegicus [23]): 2

Nc1nc2nc(CO)ncc2cc1-c1c(Cl)cccc1Cl
Decrease (Rattus norvegicus [24]): 17% | Activity rating (Rattus norvegicus [8]): 1 | Activity rating (Rattus norvegicus [2]): 1 | Activity rating (Rattus norvegicus [5]): 0

Cc1cc(C)c(-c2cc3cnc(C)nc3nc2N)c(C)c1
Activity rating (Rattus norvegicus [8]): 0 | Activity rating (Rattus norvegicus [2]): 0 | Activity rating (Rattus norvegicus [5]): 1 | Decrease (Rattus norvegicus [21]): 18%

Cc1ncnc2nc(N)c(-c3c(Cl)cccc3Cl)cc12
Activity rating (Rattus norvegicus [2]): 2 | Activity rating (Rattus norvegicus [3]): 0 | Decrease (Rattus norvegicus [25]): 26% | Activity rating (Rattus norvegicus [4]): 0 | Activity rating (Rattus norvegicus [5]): 2 | Activity rating (Rattus norvegicus [15]): 0

Cc1ccccc1-c1cc2cncnc2nc1N
Activity rating (Rattus norvegicus [8]): 0 | Activity rating (Rattus norvegicus [2]): 1 | Activity rating (Rattus norvegicus [3]): 0 | Activity rating (Rattus norvegicus [4]): 0 | Activity rating (Rattus norvegicus [5]): 1 | Decrease (Rattus norvegicus [21]): 18% | Activity rating (Rattus norvegicus [15]): 0

Cc1nc(C)c2cc(-c3c(Cl)cccc3Cl)c(N)nc2n1
Activity rating (Rattus norvegicus [1]): 2 | Activity rating (Rattus norvegicus [2]): 3 | Decrease (Rattus norvegicus [25]): 32% | Activity rating (Rattus norvegicus [5]): 2

Cc1ncc2cc(-c3c(Br)cccc3Br)c(N)nc2n1
Activity rating (Rattus norvegicus [8]): 2 | Activity rating (Rattus norvegicus [2]): 2 | Activity rating (Rattus norvegicus [3]): 1 | Decrease (Rattus norvegicus [25]): 28% | Activity rating (Rattus norvegicus [4]): 2 | Activity rating (Rattus norvegicus [5]): 2 | Activity rating (Rattus norvegicus [26]): 1

Cc1ncc2cc(-c3ccccc3Br)c(N)nc2n1
Activity rating (Rattus norvegicus [20]): 0 | Activity rating (Rattus norvegicus [8]): 0 | Decrease (Rattus norvegicus [27]): 19% | Activity rating (Rattus norvegicus [2]): 1 | Activity rating (Rattus norvegicus [5]): 1
